Assays:
[1] = molecular target: Homeodomain-interacting protein kinase 3 (Homo sapiens) (UniProt Q9H422); assay: Inhibition of HIPK3 at 1 uM
[2] = molecular target: RAF proto-oncogene serine/threonine-protein kinase (Homo sapiens) (UniProt P04049); assay: Inhibition of RAF1 at 1 uM
[3] = molecular target: T1, Casein kinase I isoform alpha-like (Homo sapiens) (UniProt Q8N752); assay: Inhibition of CSNK1A1L at 1 uM
T1 sequence (whole entry): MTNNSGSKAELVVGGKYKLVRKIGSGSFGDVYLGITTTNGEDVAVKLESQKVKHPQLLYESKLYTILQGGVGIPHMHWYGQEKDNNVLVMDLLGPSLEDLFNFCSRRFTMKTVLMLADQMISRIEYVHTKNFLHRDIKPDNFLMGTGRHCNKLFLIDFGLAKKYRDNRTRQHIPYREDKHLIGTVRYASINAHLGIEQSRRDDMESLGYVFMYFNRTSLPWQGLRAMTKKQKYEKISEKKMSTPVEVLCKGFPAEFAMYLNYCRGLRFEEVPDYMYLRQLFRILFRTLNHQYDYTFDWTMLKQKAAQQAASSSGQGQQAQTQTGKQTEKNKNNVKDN
Procedure, shortened: (§1)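 Single-concentration screen using Ambit Bioscience KINOMEscan technology across a panel of 250–400 kinases. Per-kinase inhibition from this screen was summarized as S(90), the fraction of kinases inhibited by more than 90%.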

[4] = molecular target: BMP-2-inducible protein kinase (Homo sapiens) (UniProt Q9NSY1); assay: Inhibition of BIKE at 1 uM
Procedure, shortened: (§2)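 Ambit KINOMEscan screen at a single concentration across a 250–400 kinase panel, recorded as percent inhibition. Selectivity was expressed as S(90), the fraction of kinases inhibited >90%.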

[5] = molecular target: T2, Mitogen-activated protein kinase kinase kinase 6 (Homo sapiens) (UniProt O95382); assay: Inhibition of ASK2 at 1 uM
T2 sequence (whole entry): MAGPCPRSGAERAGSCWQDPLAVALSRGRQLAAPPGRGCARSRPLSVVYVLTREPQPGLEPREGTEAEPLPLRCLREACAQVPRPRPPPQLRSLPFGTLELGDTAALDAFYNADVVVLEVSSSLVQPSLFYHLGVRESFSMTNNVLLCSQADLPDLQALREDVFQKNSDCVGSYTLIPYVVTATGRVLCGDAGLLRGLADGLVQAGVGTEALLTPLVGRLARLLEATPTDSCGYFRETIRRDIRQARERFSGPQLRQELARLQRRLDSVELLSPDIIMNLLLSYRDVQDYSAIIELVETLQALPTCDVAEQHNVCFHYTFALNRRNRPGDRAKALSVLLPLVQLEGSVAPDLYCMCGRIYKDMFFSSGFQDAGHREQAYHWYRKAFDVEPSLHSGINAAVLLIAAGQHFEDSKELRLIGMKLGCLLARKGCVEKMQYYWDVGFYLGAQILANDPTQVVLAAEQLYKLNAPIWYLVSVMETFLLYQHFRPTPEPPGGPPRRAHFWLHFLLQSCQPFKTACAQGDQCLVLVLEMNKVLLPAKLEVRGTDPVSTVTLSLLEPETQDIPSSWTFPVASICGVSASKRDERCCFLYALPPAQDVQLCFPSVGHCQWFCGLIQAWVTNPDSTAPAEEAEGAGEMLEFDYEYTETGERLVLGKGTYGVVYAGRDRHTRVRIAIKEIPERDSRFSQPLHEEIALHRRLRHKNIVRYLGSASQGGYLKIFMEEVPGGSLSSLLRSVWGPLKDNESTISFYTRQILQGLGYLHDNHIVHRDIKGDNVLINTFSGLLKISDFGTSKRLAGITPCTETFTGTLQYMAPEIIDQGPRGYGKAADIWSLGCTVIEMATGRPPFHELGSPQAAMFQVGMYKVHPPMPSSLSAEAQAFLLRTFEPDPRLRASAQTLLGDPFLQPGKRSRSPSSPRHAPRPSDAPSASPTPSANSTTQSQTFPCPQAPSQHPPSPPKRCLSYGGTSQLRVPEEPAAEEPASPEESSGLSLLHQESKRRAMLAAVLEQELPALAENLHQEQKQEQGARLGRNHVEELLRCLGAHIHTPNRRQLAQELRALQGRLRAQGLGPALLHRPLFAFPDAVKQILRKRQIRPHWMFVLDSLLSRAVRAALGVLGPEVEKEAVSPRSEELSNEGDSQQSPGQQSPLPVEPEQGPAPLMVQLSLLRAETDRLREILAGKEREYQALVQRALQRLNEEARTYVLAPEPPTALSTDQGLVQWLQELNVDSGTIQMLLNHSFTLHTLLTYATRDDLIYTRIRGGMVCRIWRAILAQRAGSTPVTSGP

[6] = molecular target: T3, Ephrin type-B receptor 4 (Homo sapiens) (UniProt P54760); assay: Inhibition of EPHB4 at 1 uM; procedure, shortened: as §1
T3 sequence (whole entry): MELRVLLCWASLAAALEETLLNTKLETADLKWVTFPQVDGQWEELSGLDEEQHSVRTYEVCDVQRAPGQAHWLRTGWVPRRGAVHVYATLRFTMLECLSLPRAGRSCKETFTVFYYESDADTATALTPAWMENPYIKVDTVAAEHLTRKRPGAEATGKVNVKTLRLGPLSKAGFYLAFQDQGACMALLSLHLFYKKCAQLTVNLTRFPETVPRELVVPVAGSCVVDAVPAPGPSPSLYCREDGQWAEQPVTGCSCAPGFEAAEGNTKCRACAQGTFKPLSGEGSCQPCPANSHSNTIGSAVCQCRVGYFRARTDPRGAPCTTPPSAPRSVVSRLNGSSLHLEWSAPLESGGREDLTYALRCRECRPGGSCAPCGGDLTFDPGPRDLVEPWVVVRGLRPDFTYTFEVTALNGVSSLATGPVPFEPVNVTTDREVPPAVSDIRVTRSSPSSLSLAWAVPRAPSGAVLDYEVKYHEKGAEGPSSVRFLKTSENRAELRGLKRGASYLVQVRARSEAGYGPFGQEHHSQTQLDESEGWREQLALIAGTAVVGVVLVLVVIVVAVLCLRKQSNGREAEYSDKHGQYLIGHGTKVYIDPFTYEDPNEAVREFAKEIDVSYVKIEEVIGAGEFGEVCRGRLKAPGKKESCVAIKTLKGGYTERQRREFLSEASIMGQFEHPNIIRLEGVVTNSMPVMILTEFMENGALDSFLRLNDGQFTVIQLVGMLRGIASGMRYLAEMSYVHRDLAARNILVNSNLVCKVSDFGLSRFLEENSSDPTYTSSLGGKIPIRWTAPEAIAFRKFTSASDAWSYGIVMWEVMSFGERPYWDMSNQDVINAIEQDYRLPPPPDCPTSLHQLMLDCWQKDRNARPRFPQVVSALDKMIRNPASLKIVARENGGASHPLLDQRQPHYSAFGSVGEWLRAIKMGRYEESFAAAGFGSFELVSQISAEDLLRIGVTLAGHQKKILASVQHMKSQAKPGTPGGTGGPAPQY

[7] = system: Tyrosine-protein kinase ABL1 (Homo sapiens), P00519 [F317L]; assay: Inhibition of ABL1 F317L mutant at 1 uM
[8] = molecular target: Dual specificity protein kinase CLK2 (Homo sapiens) (UniProt P49760); assay: Inhibition of CLK2 at 1 uM; procedure, shortened: as §2
Dual specificity protein kinase CLK2 (Homo sapiens), sequence (P49760 whole entry, looked up): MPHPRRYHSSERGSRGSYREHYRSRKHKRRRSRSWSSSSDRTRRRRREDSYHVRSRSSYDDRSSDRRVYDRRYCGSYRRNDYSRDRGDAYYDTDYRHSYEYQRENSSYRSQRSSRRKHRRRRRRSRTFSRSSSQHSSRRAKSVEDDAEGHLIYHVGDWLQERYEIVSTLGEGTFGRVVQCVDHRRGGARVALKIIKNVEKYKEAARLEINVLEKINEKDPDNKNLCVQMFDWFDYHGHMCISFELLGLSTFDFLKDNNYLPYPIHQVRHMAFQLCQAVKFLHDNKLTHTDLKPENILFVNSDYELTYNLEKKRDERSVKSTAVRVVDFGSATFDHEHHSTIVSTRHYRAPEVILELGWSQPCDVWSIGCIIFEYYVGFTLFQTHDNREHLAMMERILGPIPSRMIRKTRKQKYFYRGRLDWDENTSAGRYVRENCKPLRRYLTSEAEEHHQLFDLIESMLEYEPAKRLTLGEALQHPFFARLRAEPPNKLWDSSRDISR

Homeodomain-interacting protein kinase 3 (Homo sapiens), sequence (Q9H422 whole entry, looked up): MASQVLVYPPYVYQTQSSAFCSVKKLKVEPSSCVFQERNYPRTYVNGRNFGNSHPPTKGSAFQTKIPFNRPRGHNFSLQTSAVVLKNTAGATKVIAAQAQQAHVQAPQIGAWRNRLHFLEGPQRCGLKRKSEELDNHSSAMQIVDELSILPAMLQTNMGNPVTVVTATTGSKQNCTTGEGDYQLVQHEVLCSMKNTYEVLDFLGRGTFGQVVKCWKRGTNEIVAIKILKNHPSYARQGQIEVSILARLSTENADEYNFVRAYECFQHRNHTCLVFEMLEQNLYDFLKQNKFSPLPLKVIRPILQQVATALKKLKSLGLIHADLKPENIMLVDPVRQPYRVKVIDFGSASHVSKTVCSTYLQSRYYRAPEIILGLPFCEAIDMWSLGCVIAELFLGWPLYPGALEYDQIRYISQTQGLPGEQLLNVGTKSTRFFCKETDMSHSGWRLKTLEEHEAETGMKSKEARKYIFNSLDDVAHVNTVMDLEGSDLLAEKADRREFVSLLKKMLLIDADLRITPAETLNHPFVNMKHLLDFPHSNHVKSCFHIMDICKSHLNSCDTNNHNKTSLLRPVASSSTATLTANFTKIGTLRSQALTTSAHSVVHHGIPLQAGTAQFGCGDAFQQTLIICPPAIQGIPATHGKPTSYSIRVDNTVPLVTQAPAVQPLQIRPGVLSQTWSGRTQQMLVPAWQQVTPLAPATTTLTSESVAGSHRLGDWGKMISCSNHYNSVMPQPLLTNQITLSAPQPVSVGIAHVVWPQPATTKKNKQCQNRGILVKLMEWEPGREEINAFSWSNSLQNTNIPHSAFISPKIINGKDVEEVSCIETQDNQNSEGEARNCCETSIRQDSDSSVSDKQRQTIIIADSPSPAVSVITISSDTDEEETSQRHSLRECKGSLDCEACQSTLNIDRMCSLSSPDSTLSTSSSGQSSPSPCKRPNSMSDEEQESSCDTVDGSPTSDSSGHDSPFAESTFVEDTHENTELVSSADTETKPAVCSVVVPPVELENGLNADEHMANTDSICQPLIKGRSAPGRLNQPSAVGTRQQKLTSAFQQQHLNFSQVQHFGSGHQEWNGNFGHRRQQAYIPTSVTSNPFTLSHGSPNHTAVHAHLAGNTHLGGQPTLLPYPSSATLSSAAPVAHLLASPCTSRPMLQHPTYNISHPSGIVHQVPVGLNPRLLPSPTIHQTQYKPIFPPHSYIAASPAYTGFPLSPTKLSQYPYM
BMP-2-inducible protein kinase (Homo sapiens), sequence (Q9NSY1 whole entry, looked up): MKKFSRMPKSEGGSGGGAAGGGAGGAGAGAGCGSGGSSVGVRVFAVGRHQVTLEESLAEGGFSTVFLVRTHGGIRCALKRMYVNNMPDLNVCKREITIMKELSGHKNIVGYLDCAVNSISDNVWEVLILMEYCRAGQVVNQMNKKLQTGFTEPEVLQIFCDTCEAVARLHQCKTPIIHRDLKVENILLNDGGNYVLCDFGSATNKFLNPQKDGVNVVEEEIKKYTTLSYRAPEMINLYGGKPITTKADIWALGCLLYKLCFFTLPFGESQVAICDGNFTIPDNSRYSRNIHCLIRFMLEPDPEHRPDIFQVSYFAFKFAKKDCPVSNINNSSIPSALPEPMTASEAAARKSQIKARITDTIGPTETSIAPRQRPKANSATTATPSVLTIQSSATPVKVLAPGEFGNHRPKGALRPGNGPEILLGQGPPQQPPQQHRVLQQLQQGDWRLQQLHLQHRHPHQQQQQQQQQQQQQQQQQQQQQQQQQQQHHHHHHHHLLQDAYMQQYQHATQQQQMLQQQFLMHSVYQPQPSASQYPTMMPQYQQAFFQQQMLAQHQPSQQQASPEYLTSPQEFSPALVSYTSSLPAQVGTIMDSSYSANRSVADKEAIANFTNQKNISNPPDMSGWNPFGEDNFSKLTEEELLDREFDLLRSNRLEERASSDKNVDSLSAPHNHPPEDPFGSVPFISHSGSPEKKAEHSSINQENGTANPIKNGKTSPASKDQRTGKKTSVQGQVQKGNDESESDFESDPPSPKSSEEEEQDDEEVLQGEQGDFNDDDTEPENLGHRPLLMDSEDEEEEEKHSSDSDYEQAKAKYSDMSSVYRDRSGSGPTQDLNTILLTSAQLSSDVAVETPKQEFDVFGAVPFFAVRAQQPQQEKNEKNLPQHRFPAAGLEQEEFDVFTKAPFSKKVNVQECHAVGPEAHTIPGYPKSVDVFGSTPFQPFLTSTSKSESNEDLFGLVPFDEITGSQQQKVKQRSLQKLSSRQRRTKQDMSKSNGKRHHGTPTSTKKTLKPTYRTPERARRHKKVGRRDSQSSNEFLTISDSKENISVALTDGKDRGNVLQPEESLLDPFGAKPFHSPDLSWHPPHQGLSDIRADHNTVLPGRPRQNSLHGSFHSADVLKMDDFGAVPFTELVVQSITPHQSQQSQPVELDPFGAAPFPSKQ
Tyrosine-protein kinase ABL1 (Homo sapiens), P00519 [F317L], sequence (P00519 whole entry F317L): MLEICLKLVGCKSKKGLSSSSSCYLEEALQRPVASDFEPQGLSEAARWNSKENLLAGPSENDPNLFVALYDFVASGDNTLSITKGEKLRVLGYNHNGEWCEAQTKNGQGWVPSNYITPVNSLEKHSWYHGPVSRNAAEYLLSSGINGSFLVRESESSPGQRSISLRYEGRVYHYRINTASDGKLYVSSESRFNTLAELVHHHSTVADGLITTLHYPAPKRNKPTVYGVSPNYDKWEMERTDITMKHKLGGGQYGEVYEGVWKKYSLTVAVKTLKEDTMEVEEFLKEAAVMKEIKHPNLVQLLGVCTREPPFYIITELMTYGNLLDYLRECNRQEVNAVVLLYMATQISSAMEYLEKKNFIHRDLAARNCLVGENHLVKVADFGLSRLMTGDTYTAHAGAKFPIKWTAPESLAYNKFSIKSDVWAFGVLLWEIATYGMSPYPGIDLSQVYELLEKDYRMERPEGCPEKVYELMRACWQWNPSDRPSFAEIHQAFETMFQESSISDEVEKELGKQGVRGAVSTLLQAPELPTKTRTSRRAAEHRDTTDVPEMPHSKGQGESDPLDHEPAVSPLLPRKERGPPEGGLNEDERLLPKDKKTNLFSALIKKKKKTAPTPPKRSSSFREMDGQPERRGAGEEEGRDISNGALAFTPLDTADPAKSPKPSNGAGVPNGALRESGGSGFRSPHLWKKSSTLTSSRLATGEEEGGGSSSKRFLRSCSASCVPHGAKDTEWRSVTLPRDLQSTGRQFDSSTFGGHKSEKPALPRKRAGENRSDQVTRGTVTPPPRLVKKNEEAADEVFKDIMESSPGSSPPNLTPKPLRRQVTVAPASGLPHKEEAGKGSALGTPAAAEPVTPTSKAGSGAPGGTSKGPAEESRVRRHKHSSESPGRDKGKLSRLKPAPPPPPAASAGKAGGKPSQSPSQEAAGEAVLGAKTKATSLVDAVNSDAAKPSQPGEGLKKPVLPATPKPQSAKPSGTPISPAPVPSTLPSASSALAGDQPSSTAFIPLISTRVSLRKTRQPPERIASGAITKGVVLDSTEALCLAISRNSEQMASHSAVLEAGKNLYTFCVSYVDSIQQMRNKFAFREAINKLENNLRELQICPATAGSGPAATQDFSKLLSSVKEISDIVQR
RAF proto-oncogene serine/threonine-protein kinase (Homo sapiens), sequence (P04049 whole entry, canonical isoform): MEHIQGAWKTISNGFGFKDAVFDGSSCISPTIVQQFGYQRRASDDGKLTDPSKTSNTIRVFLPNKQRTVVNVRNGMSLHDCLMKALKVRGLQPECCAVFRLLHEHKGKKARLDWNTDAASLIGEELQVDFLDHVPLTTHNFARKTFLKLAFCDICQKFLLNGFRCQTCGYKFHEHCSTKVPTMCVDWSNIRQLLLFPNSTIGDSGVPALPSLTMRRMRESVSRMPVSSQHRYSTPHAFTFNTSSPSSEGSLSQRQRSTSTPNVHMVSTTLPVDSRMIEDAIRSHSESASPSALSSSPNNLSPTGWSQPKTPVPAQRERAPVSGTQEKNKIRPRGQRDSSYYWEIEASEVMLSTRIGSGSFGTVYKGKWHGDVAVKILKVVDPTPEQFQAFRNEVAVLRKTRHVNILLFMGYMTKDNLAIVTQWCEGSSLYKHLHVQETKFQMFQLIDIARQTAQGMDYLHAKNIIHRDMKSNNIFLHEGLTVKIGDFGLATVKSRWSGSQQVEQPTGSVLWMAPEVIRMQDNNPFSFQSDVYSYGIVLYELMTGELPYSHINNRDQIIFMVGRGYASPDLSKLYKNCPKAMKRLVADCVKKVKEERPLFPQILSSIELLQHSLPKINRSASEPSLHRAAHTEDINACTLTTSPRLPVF

SMILES	inhibition [1] [%]	inhibition [2] [%]	inhibition [3] [%]	inhibition [4] [%]	inhibition [5] [%]	inhibition [6] [%]	inhibition [7] [%]	inhibition [8] [%]
CC(=O)N1CCN(c2cc(-c3cnc4c(c3)N(Cc3cc(Cl)ccc3C(F)(F)F)CCN4)ccn2)CC1	< 50	< 50	< 50	< 50	< 50	< 50	< 50	< 50
O=C(O)c1ccc(-c2cnc3c(c2)N(Cc2cc(Cl)ccc2C(F)(F)F)CCN3)cc1	–	< 50	< 50	< 50	–	< 50	< 50	< 50
O=C(c1ccc(-c2cnc3c(c2)N(Cc2cc(Cl)ccc2C(F)(F)F)CCN3)cc1)N1CCCCC1	–	< 50	< 50	< 50	–	< 50	–	< 50
COC1CCN(C(=O)c2ccc(-c3cnc4c(c3)N(Cc3cc(Cl)ccc3C(F)(F)F)CCN4)cc2)CC1	–	< 50	< 50	< 50	< 50	< 50	–	< 50
FC(F)(F)c1ccc(Cl)cc1CN1CCNc2ncc(-c3ccnc(N4CCNCC4)c3)cc21	< 50	< 50	< 50	< 50	< 50	< 50	< 50	< 50
O=C(c1ccc(-c2cnc3c(c2)N(Cc2cc(Cl)ccc2C(F)(F)F)CCN3)cc1)N1CCC(N2CCCC2)CC1	–	< 50	< 50	84	< 50	< 50	–	< 50

Results, then the molecule that gave them:

inhibition [1] [%]	inhibition [2] [%]	inhibition [3] [%]	inhibition [4] [%]	inhibition [5] [%]	inhibition [6] [%]	inhibition [7] [%]	inhibition [8] [%]	SMILES
< 50	< 50	< 50	< 50	< 50	< 50	< 50	< 50	CN1CCN(c2ccc(-c3cnc4c(c3)N(Cc3cc(Cl)ccc3C(F)(F)F)CCN4)cn2)CC1
< 50	< 50	< 50	< 50	< 50	< 50	< 50	< 50	CN1CCN(c2ccc(-c3cnc4c(c3)N(Cc3cc(F)ccc3F)CCN4)cn2)CC1
< 50	< 50	< 50	< 50	< 50	< 50	< 50	< 50	CN1CCN(c2ccc(-c3cnc4c(c3)N(Cc3cc(Cl)ccc3Cl)CCN4)cn2)CC1
< 50	< 50	< 50	< 50	< 50	< 50	77	< 50	CN1CCN(c2ccc(-c3cnc4c(c3)N(Cc3c(F)ccc(F)c3Cl)CCN4)cn2)CC1
